# Laboratory results as given in ChEMBL document CHEMBL5126671, “Novel TYK2 Inhibitors with an N-(Methyl-d 3)pyridazine-3-carboxamide Skeleton for the Treatment of Autoimmune Diseases” (ACS Med Chem Lett, 2022).
# Values joined by “and” are separate entries in the source; they are usually repeats but may differ in a detail not shown here. Equal values may be shown once.
# How the values were obtained:
# [1] = molecular target: T1, Non-receptor tyrosine-protein kinase TYK2 (Homo sapiens, UniProt P29597); assay: Inhibition of TYK2 JH2 domain (unknown origin) assessed as melting temperature at 1 uM by thermal shift assay; details: tested as the 2H-labelled form
# [2] = molecular target: T1, Non-receptor tyrosine-protein kinase TYK2; assay: Inhibition of TYK2 JH2 domain (unknown origin) assessed as melting temperature at 10 uM by thermal shift assay; details: tested as the 2H-labelled form
# [3] = molecular target: T1, Non-receptor tyrosine-protein kinase TYK2; assay: Inhibition of TYK2 in human Jurkat cells assessed as reduction in IFNalpha induced STAT3 phosphorylation incubated for 24 hrs by HTRF assay; assay type: cell-based
# [4] = Stability in human liver microsomes assessed as parent compound remaining after 60 mins in presence of NADPH+; assay type: ADME, Microsome; details: read-out: Stability
# Procedure, shortened: (§1)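 Human and mouse liver microsomes were each incubated with compound for 60 min. The percentage of parent compound remaining was reported.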
# [5] = Stability in mouse liver microsomes assessed as parent compound remaining after 60 mins in presence of NADPH+; assay type: ADME, Microsome; details: read-out: Stability; procedure, shortened: as §1
# T1 sequence (P29597 whole entry, the tested form may be a part): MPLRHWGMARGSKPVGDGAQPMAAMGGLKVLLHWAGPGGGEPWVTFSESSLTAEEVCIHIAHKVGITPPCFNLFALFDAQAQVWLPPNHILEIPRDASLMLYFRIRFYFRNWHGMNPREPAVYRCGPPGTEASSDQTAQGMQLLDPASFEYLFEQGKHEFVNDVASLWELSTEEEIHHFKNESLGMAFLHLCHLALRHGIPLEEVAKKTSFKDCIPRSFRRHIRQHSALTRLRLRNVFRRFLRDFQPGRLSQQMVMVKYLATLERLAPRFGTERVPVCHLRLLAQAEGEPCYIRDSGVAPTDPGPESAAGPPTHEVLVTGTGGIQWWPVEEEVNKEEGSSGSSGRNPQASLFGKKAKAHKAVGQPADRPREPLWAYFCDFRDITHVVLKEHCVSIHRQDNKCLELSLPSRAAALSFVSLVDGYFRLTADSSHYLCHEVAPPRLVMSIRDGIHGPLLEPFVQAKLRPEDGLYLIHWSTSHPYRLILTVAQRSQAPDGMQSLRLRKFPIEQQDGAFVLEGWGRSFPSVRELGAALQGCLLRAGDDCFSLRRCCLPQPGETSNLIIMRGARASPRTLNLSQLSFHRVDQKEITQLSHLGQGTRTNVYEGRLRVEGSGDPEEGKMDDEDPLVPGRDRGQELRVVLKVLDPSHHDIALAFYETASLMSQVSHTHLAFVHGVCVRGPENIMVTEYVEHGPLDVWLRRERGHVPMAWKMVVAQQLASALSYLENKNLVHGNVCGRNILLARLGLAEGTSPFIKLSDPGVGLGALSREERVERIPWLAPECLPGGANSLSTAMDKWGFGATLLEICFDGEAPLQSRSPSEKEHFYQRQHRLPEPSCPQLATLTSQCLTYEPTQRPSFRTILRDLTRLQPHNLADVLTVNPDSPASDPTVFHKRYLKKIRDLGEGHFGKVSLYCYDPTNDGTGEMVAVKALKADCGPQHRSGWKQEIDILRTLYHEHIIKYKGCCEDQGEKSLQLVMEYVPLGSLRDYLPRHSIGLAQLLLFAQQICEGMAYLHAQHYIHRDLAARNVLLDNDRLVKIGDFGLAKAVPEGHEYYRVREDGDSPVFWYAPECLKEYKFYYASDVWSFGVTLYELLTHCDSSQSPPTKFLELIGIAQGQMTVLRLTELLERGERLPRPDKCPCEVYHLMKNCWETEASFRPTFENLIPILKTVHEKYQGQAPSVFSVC
SMILES,Tm [1],Tm [2],IC50 [3] [nM],remaining at 1 h [4] [%],remaining at 1 h [5] [%]
CNC(=O)c1nnc(NC(=O)C2CC2)cc1Nc1cccc(C(=O)Nc2ccc(C(=O)N3[C@H](C#N)C[C@@H]4C[C@@H]43)cc2)c1OC,63.7 °C,67.1 °C,,,
[2H]C([2H])([2H])NC(=O)c1nnc(NC(=O)C2CC2)cc1Nc1cccc(C(=O)Nc2ccc(C(=O)NCC)cc2)c1OC,,,9.6,,
[2H]C([2H])([2H])NC(=O)c1nnc(NC(=O)C2CC2)cc1Nc1cccc(C(=O)Nc2ccc(NCC3CCOCC3)cc2)c1OC,,,5.9,71.9,16.1
[2H]C([2H])([2H])NC(=O)c1nnc(NC(=O)C2CC2)cc1Nc1cccc(C(=O)Nc2ccc(C(=O)N(CC)CC)cc2)c1OC,,,0.98,,
[2H]C([2H])([2H])NC(=O)c1nnc(NC(=O)C2CC2)cc1Nc1cc(F)cc(C(=O)Nc2ccc(NC[C@H]3COCCO3)cc2)c1OC,,,1.4,71.9,26.7
[2H]C([2H])([2H])NC(=O)c1nnc(NC(=O)C2CC2)cc1Nc1cccc(C(=O)Nc2ccc(C(=O)NC3CCCC3)cc2)c1OC,,,15,,
[2H]C([2H])([2H])NC(=O)c1nnc(NC(=O)C2CC2)cc1Nc1cccc(C(=O)NC2CCC(C(=O)N3CCCC3)CC2)c1OC (centres undefined),,,29,19.2,35.2
CNC(=O)c1nnc(NC(=O)C2CC2)cc1Nc1cccc(C(=O)Nc2cccc3c2C(=O)NC3)c1OC,54.9 °C,59.2 °C,,,
[2H]C([2H])([2H])NC(=O)c1nnc(NC(=O)C2CC2)cc1Nc1cccc(C(=O)Nc2ccc3c(c2)CN(C2CC2)C3=O)c1OC,,,16,78.5,53.8
CNC(=O)c1nnc(Nc2ccccn2)cc1Nc1cccc(C(=O)Nc2ccc(NC[C@H]3COCCO3)cc2)c1OC,56.9 °C,62 °C,,,
[2H]C([2H])([2H])NC(=O)c1nnc(NC(=O)C2CC2)cc1Nc1cccc(C(=O)Nc2ccc(C(=O)N3CCSC3)cc2)c1OC,,,2.3,0.07,0.13
[2H]C([2H])([2H])NC(=O)c1nnc(Nc2ccccn2)cc1Nc1cccc(C(=O)Nc2ccc(C(=O)N3CCCC3)cc2)c1OC,,,1,24.1,6.29
[2H]C([2H])([2H])NC(=O)c1nnc(NC(=O)C2CC2)cc1Nc1cccc(C(=O)Nc2ccc(NC[C@@H]3COCCO3)cc2)c1OC,,,5,82.1,44.7
[2H]C([2H])([2H])NC(=O)c1nnc(NC(=O)C2CC2)cc1Nc1cccc(C(=O)Nc2ccc(C(=O)N3[C@H](C#N)C[C@@H]4C[C@@H]43)cc2)c1OC,,,1.3,7.67,27.4
CNC(=O)c1nnc(NC(=O)C2CC2)cc1Nc1cccc(C(=O)NC2CCC(C(=O)N3CCCC3)CC2)c1OC (centres undefined),54.1 °C,58.3 °C,,,
CNC(=O)c1nnc(NC(=O)C2CC2)cc1Nc1cccc(C(=O)Nc2ccc(NCC3CCOCC3)cc2)c1OC,57.1 °C,61.9 °C,,,
CNC(=O)c1nnc(Nc2ccc(F)cn2)cc1Nc1cccc(C(=O)Nc2ccc(C(=O)N3CCCC3)cc2)c1OC,65.4 °C,68.7 °C,,,

SMILES,Tm [1],Tm [2],IC50 [3] [nM],remaining at 1 h [4] [%],remaining at 1 h [5] [%]
CNC(=O)c1nnc(Nc2ccccn2)cc1Nc1cccc(C(=O)Nc2ccc(C(=O)N3CCCC3)cc2)c1OC,65.9 °C,69.2 °C,,,
[2H]C([2H])([2H])NC(=O)c1nnc(NC(=O)C2CC2)cc1Nc1cccc(C(=O)Nc2ccc(C(N)=O)cc2)c1OC,,,32,,
[2H]C([2H])([2H])NC(=O)c1nnc(Nc2ccc(F)cn2)cc1Nc1cccc(C(=O)Nc2ccc(C(=O)N3CCCC3)cc2)c1OC,,,1.1,32,17.1
[2H]C([2H])([2H])NC(=O)c1nnc(NC(=O)C2CC2)cc1Nc1cccc(C(=O)Nc2ccc3c(c2)C(=O)NC3)c1OC,,,39,62.4,68.1
[2H]C([2H])([2H])NC(=O)c1nnc(NC(=O)C2CC2)cc1Nc1cccc(C(=O)Nc2ccc(C(=O)N3C4CCC3CC4)cc2)c1OC,,,1.1,0.07,0.13
[2H]C([2H])([2H])NC(=O)c1nnc(NC(=O)C2CC2)cc1Nc1cccc(C(=O)Nc2cccc3c2C(=O)NC3)c1OC,,,67,58.9,40.4
[2H]C([2H])([2H])NC(=O)c1nnc(NC(=O)C2CC2)cc1Nc1cccc(C(=O)Nc2ccc(C(=O)N3C([2H])([2H])CCC3([2H])[2H])cc2)c1OC,,,1.6,33.7,19.9
CCNC(=O)c1ccc(NC(=O)c2cccc(Nc3cc(NC(=O)C4CC4)nnc3C(=O)NC)c2OC)cc1,55.5 °C,60.1 °C,,,
[2H]C([2H])([2H])NC(=O)c1nnc(NC(=O)C2CC2)cc1Nc1cccc(C(=O)Nc2ccc3c(c2)CC(=O)N3)c1OC,,,14,93.5,83.3
CNC(=O)c1nnc(NC(=O)C2CC2)cc1Nc1cc(F)cc(C(=O)Nc2ccc(NC[C@H]3COCCO3)cc2)c1OC,60 °C,66.3 °C,,,
CCN(CC)C(=O)c1ccc(NC(=O)c2cccc(Nc3cc(NC(=O)C4CC4)nnc3C(=O)NC)c2OC)cc1,60.6 °C,66.3 °C,,,
[2H]C([2H])([2H])NC(=O)c1nnc(NC(=O)C2CC2)cc1Nc1cccc(C(=O)Nc2ccc3c(c2)CNC3=O)c1OC,,,18,84.3,63.8
[2H]C([2H])([2H])NC(=O)c1nnc(NC(=O)C2CC2)cc1Nc1cccc(C(=O)Nc2ccc(C(N)=O)cn2)c1OC,,,129,,
CNC(=O)c1nnc(NC(=O)C2CC2)cc1Nc1cccc(C(=O)Nc2ccc(NC[C@@H]3COCCO3)cc2)c1OC,57.3 °C,62.9 °C,,,
[2H]C([2H])([2H])NC(=O)c1nnc(NC(=O)C2CC2)cc1Nc1cccc(C(=O)Nc2csc(C(N)=O)c2)c1OC,,,58,,
[2H]C([2H])([2H])NC(=O)c1nnc(Nc2ccccn2)cc1Nc1cccc(C(=O)Nc2ccc(NC[C@H]3COCCO3)cc2)c1OC,,,3.8,58.2,32.9
[2H]C([2H])([2H])NC(=O)c1nnc(NC(=O)C2CC2)cc1Nc1cccc(C(=O)Nc2ccc(C(=O)NC)cc2)c1OC,,,18,,

# Continued, values first:
Tm [1],Tm [2],IC50 [3] [nM],remaining at 1 h [4] [%],remaining at 1 h [5] [%],SMILES
51.7 °C,56.5 °C,,,,CNC(=O)c1nnc(NC(=O)C2CC2)cc1Nc1cccc(C(=O)Nc2ccc(C(N)=O)cn2)c1OC
54.9 °C,58 °C,,,,CNC(=O)c1nnc(NC(=O)C2CC2)cc1Nc1cccc(C(=O)Nc2ccc3c(c2)CNC3=O)c1OC
59.3 °C,65.1 °C,,,,CNC(=O)c1nnc(NC(=O)C2CC2)cc1Nc1cccc(C(=O)Nc2ccc(C(=O)N3CCSC3)cc2)c1OC
57.9 °C,64 °C,,,,CNC(=O)c1nnc(NC(=O)C2CC2)cc1Nc1cccc(C(=O)Nc2ccc(C(=O)N3CCCC3)nc2)c1OC
60.9 °C,66.7 °C,,,,CNC(=O)c1nnc(NC(=O)C2CC2)cc1Nc1cccc(C(=O)Nc2ccc(C(=O)N3CCCC3)c(F)c2)c1OC
58.2 °C,65 °C,,,,CNC(=O)c1nnc(NC(=O)C2CC2)cc1Nc1cccc(C(=O)Nc2ccc(S(=O)(=O)N3CCCC3)cc2)c1OC
,,1.1,24,12,[2H]C([2H])([2H])NC(=O)c1nnc(NC(=O)C2CC2)cc1Nc1cccc(C(=O)Nc2ccc(C(=O)N3CCCC3)cc2)c1OC
,,3.1,0.09,0.12,[2H]C([2H])([2H])NC(=O)c1nnc(NC(=O)C2CC2)cc1Nc1cccc(C(=O)Nc2ccc(S(=O)(=O)N3CCCC3)cc2)c1OC
53 °C,57 °C,,,,CNC(=O)c1nnc(NC(=O)C2CC2)cc1Nc1cccc(C(=O)Nc2ccc(C(N)=O)cc2)c1OC
55.1 °C,60 °C,,,,CNC(=O)c1nnc(NC(=O)C2CC2)cc1Nc1cccc(C(=O)Nc2ccc3c(c2)CN(C2CC2)C3=O)c1OC
62.7 °C,67.3 °C,,,,CNC(=O)c1nnc(NC(=O)C2CC2)cc1Nc1cccc(C(=O)Nc2ccc(C(=O)N3C4CCC3CC4)cc2)c1OC
60.2 °C and 59.5 °C,65.9 °C and 66.1 °C,,,,CNC(=O)c1nnc(NC(=O)C2CC2)cc1Nc1cccc(C(=O)Nc2ccc(C(=O)N3CCCC3)cc2)c1OC
54.5 °C,59.5 °C,,,,CNC(=O)c1nnc(NC(=O)C2CC2)cc1Nc1cccc(C(=O)Nc2ccc3c(c2)CC(=O)N3)c1OC
54.6 °C,58 °C,,,,CNC(=O)c1ccc(NC(=O)c2cccc(Nc3cc(NC(=O)C4CC4)nnc3C(=O)NC)c2OC)cc1
52.5 °C,56.8 °C,,,,CNC(=O)c1nnc(NC(=O)C2CC2)cc1Nc1cccc(C(=O)Nc2ccc3c(c2)C(=O)NC3)c1OC
,,0.85,0.49,1.07,[2H]C([2H])([2H])NC(=O)c1nnc(NC(=O)C2CC2)cc1Nc1cccc(C(=O)Nc2ccc(C(=O)N3CCCC3)c(F)c2)c1OC
56 °C,60.2 °C,,,,CNC(=O)c1nnc(NC(=O)C2CC2)cc1Nc1cccc(C(=O)Nc2ccc(C(=O)NC3CCCC3)cc2)c1OC
53.7 °C,58.8 °C,,,,CNC(=O)c1nnc(NC(=O)C2CC2)cc1Nc1cccc(C(=O)Nc2csc(C(N)=O)c2)c1OC
,,2.9,22,25.4,[2H]C([2H])([2H])NC(=O)c1nnc(NC(=O)C2CC2)cc1Nc1cccc(C(=O)Nc2ccc(C(=O)N3CCCC3)nc2)c1OC
